ChEMBL document CHEMBL5712884, “S-Adenosyl-L-methionine-competitive inhibitors of the histone methyltransferase EZH2 induce autophagy and enhance drug sensitivity in cancer cells” (Anticancer Drugs, 2015)
One block for each compound: values may come before it. Active and inactive are the calls of the source. The calls are words filed in the database; no cut-off is given here.

How the values were obtained:
MDA-MB-231 [1] = experiment: Induction of autophagy in human MDA-MB-231 cells assessed as induction of LC3-II accumulation at 10 umol/L for 48 hrs by Western blot analysis; conditions: dose 10.0 µmol/L
A549 [2] = experiment: […] in human A549 cells assessed as induction of LC3-II accumulation at 10 to 20 umol/L measured after 24 hrs in presence of bafilomycin A1 by Western blot analysis; format: functional, cell-based; conditions: dose 10-20 µmol/L
How it was run: (§1)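 A549 and HepG2 cells drug-treated with or without bafilomycin A1. Lysates made in Tris pH 7.5/NP-40 buffer with protease and phosphatase inhibitors, 25–50 μg run on 7–12% SDS-PAGE, probed for LC3B, ECL detection.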

MDA-MB-231 [3] = experiment: Induction of autophagy in human MDA-MB-231 cells assessed as change in total LAMP2 expression at 10 umol/L measured after 24 hrs by Western blot analysis; format: toxicity, cell-based; conditions: mda-mb-231, 24 h, 10 µM, dose 10 µmol/L
MDA-MB-231 [4] = experiment: Induction of autophagy in human MDA-MB-231 cells assessed as induction of LC3-II accumulation at 10 to 20 umol/L incubated for 72 hrs by Western blot analysis; format: functional, cell-based; conditions: dose 10-20 µmol/L
HepG2 [5] = experiment: Cytotoxicity against human HepG2 cells assessed as effect on cell viability after 72 hrs by MTT analysis; format: functional, cell-based
How it was run: (§2)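 Cells in DMEM with 10% FBS at 37°C, 5% CO2, plated in 96-well plates and drug-treated for 72 h. MTT 0.5 mg/ml added for 4 h, formazan dissolved in DMSO, absorbance read at 550 nm. Means and SDs; Student's t-test.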

MDA-MB-231 [6] = experiment: Induction of autophagy in human MDA-MB-231 cells assessed as reduction in expression of p62 at 10 umol/L incubated for 24 hrs by Western blot analysis; format: functional, cell-based; conditions: dose 10.0 µmol/L
MDA-MB-231 [7] = experiment: Induction of autophagy in human MDA-MB-231 cells assessed as downregulation of p62 expression at 10 umol/L measured after 24 hrs in presence of bafilomycin A1 by Western blot analysis; format: functional, cell-based; conditions: dose 10.0 µmol/L
MDA-MB-231 [8] = experiment: Induction of autophagy in human MDA-MB-231 cells assessed as change in total LAMP2 expression at 10 umol/L measured after 24 hrs in presence of bafilomycin A1 by Western blot analysis; format: toxicity, cell-based; conditions: mda-mb-231, 24 h, 10 µM, dose 10 µmol/L
HepG2 [9] = experiment: Potentiation of sorafenib-induced anticancer activity in human HepG2 cells assessed as increase in cleaved PARP expression at 10 umol/L measured after 72 hrs by Western blot analysis; format: functional, cell-based; conditions: dose 10.0 µmol/L
How it was run: (§3)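 HepG2 cells given 5 μmol/l sorafenib, with or without 10 μmol/l compound, for 72 h. Whole-cell lysates immunoblotted for PARP1, LC3B and β-actin.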

HepG2 [10] = experiment: […] in human HepG2 cells assessed as induction of LC3-II accumulation at 10 to 20 umol/L measured after 24 hrs by Western blot analysis; format: functional, cell-based; conditions: dose 10-20 µmol/L
How it was run: as §1

A549 [11] = experiment: Cytotoxicity against human A549 cells assessed as reduction in cell viability at 10 umol/L measured after 72 hrs in presence of class III PI3K inhibitor 3-methyladenine by MTT assay; format: functional, cell-based; conditions: dose 10.0 µmol/L
How it was run: (§4)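 HepG2 and A549 cells pretreated 1 h with 2 mmol/l 3-MA, then exposed to 10 μmol/l compound for 72 h. Viability read by MTT (0.5 mg/ml, 4 h, formazan in DMSO, A550). Means and SDs; Student's t-test against cells without 3-MA.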

MDA-MB-231 [12] = experiment: Induction of autophagy in human MDA-MB-231 cells assessed as increase in LC3-II accumulation at 10 umol/L incubated for 24 hrs in presence of bafilomycin A1 by Western blot analysis; format: functional, cell-based; conditions: dose 10.0 µmol/L
HepG2 [13] = experiment: Cytotoxicity against human HepG2 cells assessed as reduction in cell viability at 10 umol/L measured after 72 hrs in presence of class III PI3K inhibitor 3-methyladenine by MTT assay; format: functional, cell-based; conditions: dose 10.0 µmol/L
How it was run: as §4

HepG2 [14] = experiment: Potentiation of sorafenib-induced anticancer activity in human HepG2 cells at 10 umol/L measured after 72 hrs by MTT assay; format: functional, cell-based; conditions: dose 10.0 µmol/L
How it was run: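 HepG2 cells given a range of sorafenib doses, with or without 10 μmol/l compound, for 72 h. Viability by MTT (0.5 mg/ml, 4 h, DMSO, A550). Student's t-test against untreated cells.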

HepG2 [15] = experiment: Cytotoxicity against human HepG2 cells assessed as effect on cell viability incubated for 72 hrs by MTT analysis; format: functional, cell-based
How it was run: as §2

[16] = target: Histone-lysine N-methyltransferase EZH2 (Homo sapiens) (UniProt Q15910); experiment: Inhibition of EZH2 in human A549 cells assessed as reduction in H3K27-me3 level at 10 umol/L incubated for 72 hrs by Western blot analysis; format: cell-based; conditions: dose 10.0 µmol/L
Chain of Histone-lysine N-methyltransferase EZH2 (Homo sapiens) (Q15910 whole entry, looked up): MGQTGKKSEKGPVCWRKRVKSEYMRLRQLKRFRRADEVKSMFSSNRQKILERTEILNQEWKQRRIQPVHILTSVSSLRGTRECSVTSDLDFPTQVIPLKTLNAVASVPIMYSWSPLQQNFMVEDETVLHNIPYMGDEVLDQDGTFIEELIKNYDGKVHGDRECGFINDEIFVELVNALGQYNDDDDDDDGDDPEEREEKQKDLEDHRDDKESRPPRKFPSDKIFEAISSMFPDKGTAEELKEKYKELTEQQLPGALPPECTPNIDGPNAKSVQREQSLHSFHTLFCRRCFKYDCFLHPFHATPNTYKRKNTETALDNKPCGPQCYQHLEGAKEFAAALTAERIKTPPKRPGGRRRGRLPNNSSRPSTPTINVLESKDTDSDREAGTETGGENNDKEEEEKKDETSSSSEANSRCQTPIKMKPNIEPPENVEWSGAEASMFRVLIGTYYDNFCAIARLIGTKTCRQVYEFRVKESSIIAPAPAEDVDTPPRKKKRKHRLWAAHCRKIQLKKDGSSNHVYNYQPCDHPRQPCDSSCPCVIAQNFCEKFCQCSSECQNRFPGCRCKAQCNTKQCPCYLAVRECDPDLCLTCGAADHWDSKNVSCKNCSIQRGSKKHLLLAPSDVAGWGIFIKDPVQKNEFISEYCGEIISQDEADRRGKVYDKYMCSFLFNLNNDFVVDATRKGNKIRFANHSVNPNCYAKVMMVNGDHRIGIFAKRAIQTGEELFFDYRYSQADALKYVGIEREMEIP

HepG2 [17] = experiment: Potentiation of sorafenib-induced anticancer activity in human HepG2 cells assessed as increase in LC3-II accumulation at 10 umol/L measured after 72 hrs by Western blot analysis; format: functional, cell-based; conditions: dose 10.0 µmol/L
How it was run: as §3

HepG2 [18] = experiment: […] in human HepG2 cells assessed as induction of LC3-II accumulation at 10 to 20 umol/L measured after 24 hrs in presence of bafilomycin A1 by Western blot analysis; format: functional, cell-based; conditions: dose 10-20 µmol/L
How it was run: as §1

MDA-MB-231 [19] = experiment: Induction of apoptosis in human MDA-MB-231 cells assessed as induction of cleavage of caspase-3 at 10 to 20 umol/L incubated for 72 hrs by Western blot analysis; format: functional, cell-based; conditions: dose 10-20 µmol/L
[20] = target: Histone-lysine N-methyltransferase EZH2 (Homo sapiens) (UniProt Q15910); experiment: Inhibition of EZH2 in human MDA-MB-231 cells assessed as reduction in H3K27-me3 level at 10 umol/L incubated for 72 hrs by Western blot analysis; format: cell-based; conditions: dose 10.0 µmol/L
MDA-MB-231 [21] = experiment: Induction of autophagy in human MDA-MB-231 cells assessed as formation of autophagic vacuoles by measuring increase in Cyto-ID fluorescence intensity at 10 umol/L by measured after 24 hrs by Cyto-ID/Hoechst 33342 fluorescence microscopic analysis; format: functional, cell-based; conditions: dose 10.0 µmol/L
How it was run: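 MDA-MB-231 cells washed twice in PBS with 5% FBS, then stained with Cyto-ID detection reagent plus Hoechst 33342 for 30 min at 37°C. Cells washed and autophagic vacuoles imaged by fluorescence microscopy.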

A549 [22] = experiment: […] in human A549 cells assessed as induction of LC3-II accumulation at 10 to 20 umol/L measured after 24 hrs by Western blot analysis; format: functional, cell-based; conditions: dose 10-20 µmol/L
How it was run: as §1

MDA-MB-231 [23] = experiment: Cytotoxicity against human MDA-MB-231 cells assessed as reduction in cell viability measured after 72 hrs in presence of class III PI3K inhibitor 3-methyladenine by MTT assay; format: functional, cell-based
[24] = target: Histone-lysine N-methyltransferase EZH2 (Homo sapiens) (UniProt Q15910); experiment: Inhibition of EZH2 in human HepG2 cells assessed as reduction in H3K27-me3 level at 10 umol/L incubated for 72 hrs by Western blot analysis; format: cell-based; conditions: dose 10.0 µmol/L
MDA-MB-231 [25] = experiment: Induction of apoptosis in human MDA-MB-231 cells assessed as reduction in pro-caspase-3 expression at 10 to 20 umol/L incubated for 72 hrs by Western blot analysis; format: functional, cell-based; conditions: dose 10-20 µmol/L
MDA-MB-231 [26] = experiment: Cytotoxicity against human MDA-MB-231 cells assessed as reduction in cell viability after 72 hr by MTT analysis; format: functional, cell-based
How it was run: as §2

MDA-MB-231 [27] = experiment: […] in human MDA-MB-231 cells assessed as induction of LC3-II accumulation at 10 umol/l measured after 24 hrs in presence of class III PI3K inhibitor 3-methyladenine by Western blot analysis; format: functional, cell-based; conditions: dose 10.0 µmol/L
MDA-MB-231 [28] = experiment: Induction of apoptosis in human MDA-MB-231 cells assessed as induction of cleavage of PARP at 10 to 20 umol/L incubated for 72 hrs by Western blot analysis; format: functional, cell-based; conditions: dose 10-20 µmol/L
MDA-MB-231 [29] = experiment: Induction of autophagy in human MDA-MB-231 cells assessed as induction of LC3-II accumulation at 10 to 20 umol/L incubated for 24 hrs by Western blot analysis; format: functional, cell-based; conditions: dose 10-20 µmol/L

SMILES: CCCc1cc(C)[nH]c(=O)c1CNC(=O)c1cc(-c2ccc(N3CCN(C(C)C)CC3)nc2)cc2c1cnn2C(C)C
Activity (MDA-MB-231 [1]): Active

inhibition [16]: Active
inhibition [20]: Active
inhibition [24]: Active
SMILES: CCCc1cc(C)[nH]c(=O)c1CNC(=O)c1cc(-c2ccnc(N3CCN(C)CC3)c2)cc2c1cnn2C(C)C
Activity (A549 [2]): Active
Activity (MDA-MB-231 [3]): Non-Toxic
Activity (MDA-MB-231 [4]): Active
Activity (HepG2 [5]): Active
Activity (MDA-MB-231 [6]): Active
Activity (MDA-MB-231 [7]): inactive
Activity (MDA-MB-231 [8]): Non-Toxic
Activity (MDA-MB-231 [1]): Active
Activity (HepG2 [9]): Active
Activity (HepG2 [10]): Active
Activity (A549 [11]): inactive
Activity (MDA-MB-231 [12]): Active
Activity (HepG2 [13]): inactive
Activity (HepG2 [14]): Active
Activity (HepG2 [15]): Active
Activity (HepG2 [17]): Active
Activity (HepG2 [18]): Active
Activity (MDA-MB-231 [19]): inactive
Activity (MDA-MB-231 [21]): Active
Activity (A549 [22]): Active
Activity (MDA-MB-231 [23]): inactive
Activity (MDA-MB-231 [25]): Active
Activity (MDA-MB-231 [26]): Dose-Dependent Effect
Activity (MDA-MB-231 [27]): inactive
Activity (MDA-MB-231 [28]): Active
Activity (MDA-MB-231 [29]): Active

SMILES: COc1ccc2cc3[n+](cc2c1OC)CCc1cc2c(cc1-3)OCO2
Activity (MDA-MB-231 [1]): Active
